From PubChem
A selection: hits, their analogues and other compounds. The true share with any hit is near 1.5%.
m-calpain inh – inhibitors of pig calpain II | purified calpain II, fluorogenic peptide substrate, 30 min | inhibition, % at 16 µM | actives 0.37% (n = 220,000) | AID 1236;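 active means inhibition above about 50%, limit read from the data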
Pf gamet viab – kills late stage P. falciparum gametocytes; P. falciparum stage V gametocytes, ATP luminescence, 24 h; inhibition, % at 10.9 µM; actives 0.065% (n = 150,000);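 active means inhibition above the mean plus 3 SD of compounds within the control limits, set per campaign, cut at about 38% in these data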
Wee1 stabilizer – human Wee1 degradation inhibition, primary screen | actives 1.2% (n = 220,000) | P30291 | AID 1321 | reporter increase, % at 5 µM | HeLa Luc-Wee1K328M stability, luciferase luminescence; 100% = proteasome inhibitor MG132 effect;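 active means activation above the mean of all tested compounds plus 3 SD, set per screening run, cut at about 8.8% in these data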;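 further: cells exposed to compound for 20 h before luminescence read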
MDM2 E3 inh – inhibitors of human Mdm2 E3 ubiquitin ligase | actives 0.11% (n = 210,000) | Q00987 | AID 1230 | cell-based MDM2 ubiquitination luciferase reporter, 2 h; 0 = plate control, 100 = twice control, blank-subtracted | signal enhancement, % at 5 µM;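 active means signal enhancement of 30% or more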;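 further: luminescence tracks abundance of the self-degrading MDM2-luciferase fusion protein; higher signal means inhibition of MDM2 E3 ligase activity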
Target sequence (Q00987 whole entry, looked up, the tested form may be a part): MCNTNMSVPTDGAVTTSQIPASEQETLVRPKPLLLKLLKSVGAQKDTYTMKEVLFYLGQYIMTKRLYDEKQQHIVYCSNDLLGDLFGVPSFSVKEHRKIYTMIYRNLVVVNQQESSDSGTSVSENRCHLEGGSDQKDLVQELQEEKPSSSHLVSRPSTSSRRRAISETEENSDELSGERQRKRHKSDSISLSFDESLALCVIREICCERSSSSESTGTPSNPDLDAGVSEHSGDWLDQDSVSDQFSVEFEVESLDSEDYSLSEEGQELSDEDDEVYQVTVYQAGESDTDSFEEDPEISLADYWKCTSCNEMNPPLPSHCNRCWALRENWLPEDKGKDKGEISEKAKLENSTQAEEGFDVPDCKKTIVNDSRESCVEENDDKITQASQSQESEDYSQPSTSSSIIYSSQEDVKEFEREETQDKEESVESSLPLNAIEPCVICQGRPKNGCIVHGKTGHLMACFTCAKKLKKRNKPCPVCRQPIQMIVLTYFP
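Timing – 2 h compound exposure at 37 °C · Assay system – mammalian cells stably expressing self-ubiquitinating, self-degrading MDM2 E3–luciferase fusion · Amount – 2000 cells seeded into each well · Measure – % luminescence enhancement versus blank-corrected plate control mean · Measured by – SteadyLite luminescence, 15 min reagent step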
Hsp70 act – switches on Hsp70 transcription; AID 1203; actives 0.04% (n = 200,000); activation, % at 10 µM; HeLa Hsp70 promoter luciferase reporter, luminescence; scaled: vehicle 0, proteasome-inhibitor control 100%;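 active means activation above the mean across all tested compounds plus 3 SD, cutoff set per campaign, cut at about 5.5% in these data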
Wee1 degr conf – confirmation of human Wee1 degradation inhibitors | shares compounds with Wee1 stabilizer | HeLa Luc-Wee1K328M degradation, luminescence; vehicle 0%, proteasome-blocked wells 100% | activation, % at 5 µM | actives 4% (n = 1,100) | AID 1410; in the data active means activation above about 8.9%
Each line names hits and unclear results; the compound was inactive in the other large screens (follow-up assays come after a bar, where shown).

Cn1c(NN=O)nc2ccccc21	Wee1 stabilizer 15 | Wee1 degr conf inactive
COc1ccccc1N1CCN(Cc2ccc(F)cc2)CC1	Wee1 stabilizer 14 | Wee1 degr conf inactive
CC(C)(O)[C@H]1O[C@H]2CC[C@@]3(C)[C@@](O)(CC[C@H]4Cc5c([nH]c6ccccc56)[C@@]43C)C2=CC1=O	none (no result: Pf gamet viab)
COC(=O)C1=C(c2ccc(F)cc2F)C[C@@H]2CC[C@H]1N2C(=O)NCCOc1ccccc1	none (no result: m-calpain inh, Wee1 stabilizer, MDM2 E3 inh, Hsp70 act)
CCN(CC)CCCN=Cc1c(O)n(-c2ccccc2F)c(=O)[nH]c1=O	Wee1 stabilizer 36 (no result: Pf gamet viab) | Wee1 degr conf inactive
O=C(COc1ccc(Cl)cc1)N1CCN(C/C=C/c2ccccc2)CC1	Wee1 stabilizer 17 | Wee1 degr conf inactive
COc1ccc(CN2CCN(c3ccccc3F)CC2)cc1O	none (no result: Pf gamet viab)
COc1ccc(-c2cc(=NCCCCCC(=O)O)c3cc(C)ccc3o2)cc1	Wee1 stabilizer 17 | Wee1 degr conf inactive
CCOc1ccc([N+](=O)[O-])cc1CNCCc1ccccc1	Wee1 stabilizer 11 (no result: Pf gamet viab) | Wee1 degr conf inactive
O=C(C[N+]12CCC(CC1)C(CO)C2)c1ccc([N+](=O)[O-])cc1 (stereo not given)	Wee1 stabilizer 14 | Wee1 degr conf inactive
CC12CN3CC(C)(CN(C1)C3c1cccs1)C2O (stereo not given)	Wee1 stabilizer 13 | Wee1 degr conf inactive
CC(=O)OC1(c2ccccc2)CC(C(C)(C)C)CN(C(C)(C)C)C1 (stereo not given)	Wee1 stabilizer 14 | Wee1 degr conf inactive
O=C(COc1ccccc1)N1CCN(C/C=C/c2ccccc2)CC1	none
CC1(C)C2([N+](=O)[O-])CN3CC1([N+](=O)[O-])CN(C2)C3c1cccnc1 (stereo not given)	Wee1 stabilizer 14 (no result: Hsp70 act) | Wee1 degr conf inactive
CC12CN3CC(C)(CN(C1)C3c1cccnc1)C2=O (stereo not given)	none
O=[N+]([O-])c1ccc(CNCCc2ccccc2)cc1	none (no result: m-calpain inh, Wee1 stabilizer, MDM2 E3 inh, Hsp70 act)
COC(=O)C1=C(c2ccc(S(C)(=O)=O)cc2)C[C@@H]2CC[C@H]1N2C(=O)NCCCOC(C)C	none (no result: m-calpain inh, Wee1 stabilizer, MDM2 E3 inh, Hsp70 act)
COC(=O)C1=C(c2ccc(OC)c(OC)c2)C[C@@H]2CC[C@H]1N2C(=O)NCCNC(C)=O	none (no result: m-calpain inh, Wee1 stabilizer, MDM2 E3 inh, Hsp70 act)
CN1CCN(Cc2nc3ccccc3n2C)CC1	none
COC(=O)C1=C(c2cccc(C#N)c2)C[C@@H]2CC[C@H]1N2C(=O)N1CCc2cc(OC)c(OC)cc2C1	none (no result: m-calpain inh, Wee1 stabilizer, MDM2 E3 inh, Hsp70 act)
